# Published values pooled from the literature.
# Compare with care: the assays were run in different laboratories.
# Target: SRSF protein kinase 3 (SRPK3, Homo sapiens, UniProt Q9UPE1)
Structure (SMILES),assay,conditions,measurement,value
C#Cc1cnc(Nc2ccnc(CO)c2)nc1Nc1ccccc1S(C)(=O)=NC#N (centres unmarked),cell-free assay,1 µM,remaining signal,47%
C=CC(=O)N1CCC[C@@H](n2nc(-c3ccc(Oc4ccccc4)cc3)c3c(N)ncnc32)C1,"enzyme activity, inhibitor",1 µM,inhibition,16%
CCCCC(=O)Nc1ccc(-c2ccc3ncn(CCC)c(=O)c3c2)cn1,"binding, competition with immobilised ligand",0.5 µM,remaining binding,92%
CC#CC(=O)N1CCC[C@H]1c1nc(-c2ccc(C(=O)Nc3ccccn3)cc2)c2c(N)nccn12,"enzyme activity, inhibitor",1 µM,inhibition,0%
CN1CCN(C(=O)c2ccc(NC(=O)Nc3ccc(N(C)c4ccnc(Nc5ccc(CS(C)(=O)=O)cc5)n4)cc3)cc2)CC1,binding,1 µM,remaining binding,7.7%
N#Cc1ccc(NC(=O)Nc2ccccc2)cc1,"cell-free assay, competition with immobilised ligand",25 µM,inhibition,90.3%
Cc1ccc(NC(=O)c2ccnc(C(F)(F)F)c2)cc1-c1cc(OCCO)nc(N2CCOCC2)c1,binding,1 µM,remaining binding,93%
CC(C)S(=O)(=O)c1ccc2nccc(Nc3ccc4sc(C5CCCC5)nc4c3)c2c1,"enzyme activity, inhibitor",1 µM,activity vs control,110%
